Source: ChEMBL document CHEMBL3228025, “Synthesis and analgesic activities of some (4-substituted phenyl-1-piperazinyl)alkyl 2-aminobenzoates and 2-aminonicotinates” (J Med Chem, 1979)

Tests used:
[1] = Acute toxicity in po dosed CD1 mouse after 7 days; assay type: organism-based; conditions: in vivo
Procedure, shortened: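 Male CD1 mice, 20 ± 2 g, oral dosing at 10 mL/kg as an aqueous solution or suspension in 1% Tween 80 in distilled water. At least 10 animals per dose level, observed for 7 days. Oral LD50 calculated by the Litchfield–Wilcoxon method.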

Rattus norvegicus = test: Antiinflammatory activity in po dosed CD1 rat assessed as inhibition of carrageenan-induced paw edema administered 1 hr prior to carrageenan challenge measured after 3 hrs
Mus musculus [2] = test: Analgesic activity in po dosed CD1 mouse assessed as inhibition of acetic acid-induced writhing administered 30 mins prior to acetic acid challenge measured after 15 mins; assay type: functional
Procedure, shortened: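 Male CD1 mice, 20 ± 2 g, randomly grouped and dosed orally at several levels (10 mL/kg, 1% Tween 80 vehicle), with at least two groups of six per dose. After 30 min, 0.6% acetic acid was given ip at 10 mL/kg, and writhes were counted per group over 15 min. ED50 (dose halving writhes) was read graphically, with no SEM computed.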

Mus musculus [3] = test: Analgesic activity in po dosed OF1 mouse assessed as dose required to double paw licking reaction time after 30 mins by hot plate test; assay type: functional; conditions: 0.5 h
Procedure, shortened: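 Male OF1 mice, 20 ± 2 g, given oral doses at several levels in 1% Tween 80 at 10 mL/kg, at least 10 per dose. After 30 min each mouse was placed on a metal plate at 56 °C and paw-licking latency was recorded. ED2 (dose doubling latency) was read graphically, with SEM and Dunnett's t versus controls.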

O=C(OCCN1CCN(c2ccccc2)CC1)c1ccccc1Nc1cccc(C(F)(F)F)c1
LD50 at 168 h [1]: > 2000 mg/kg
ED40 (Rattus norvegicus): 100 mg/kg
ED50 (Mus musculus [2]): 400 mg/kg

Cc1cccc(Nc2ccccc2C(=O)OCCN2CCN(c3ccccc3)CC2)c1C
LD50 at 168 h [1]: 4000 mg/kg
ED40 (Rattus norvegicus): > 50 mg/kg
ED50 (Mus musculus [2]): 90 mg/kg

O=C(OCCN1CCN(c2ccccc2)CC1)c1ccccc1Nc1cccc(OC(F)(F)F)c1
LD50 at 168 h [1]: 2000 mg/kg
ED40 (Rattus norvegicus): 150 mg/kg
ED50 (Mus musculus [2]): > 400 mg/kg

O=C(OCCN1CCN(c2cccc(Cl)c2)CC1)c1ccccc1Nc1cccc(SC(F)(F)F)c1
LD50 at 168 h [1]: 2000 mg/kg
ED40 (Rattus norvegicus): > 50 mg/kg
ED50 (Mus musculus [2]): > 400 mg/kg

O=C(OCCN1CCN(c2cccc(C(F)(F)F)c2)CC1)c1ccccc1Nc1cccc(SC(F)(F)F)c1
LD50 at 168 h [1]: > 4000 mg/kg
ED40 (Rattus norvegicus): > 50 mg/kg
ED50 (Mus musculus [2]): 300 mg/kg

O=C(OCCN1CCN(c2cccc(C(F)(F)F)c2)CC1)c1cccnc1Nc1cccc(SC(F)(F)F)c1
LD50 at 168 h [1]: > 4000 mg/kg
ED40 (Rattus norvegicus): > 50 mg/kg
ED50 (Mus musculus [2]): 250 mg/kg

O=C(OCCN1CCN(c2cccc(Cl)c2)CC1)c1cccnc1Nc1cccc(SC(F)(F)F)c1
LD50 at 168 h [1]: > 4000 mg/kg
ED40 (Rattus norvegicus): > 300 mg/kg
ED50 (Mus musculus [2]): 100 mg/kg

Cc1c(Cl)cccc1Nc1ncccc1C(=O)OCCN1CCN(c2cccc(C(F)(F)F)c2)CC1
LD50 at 168 h [1]: > 4000 mg/kg
ED40 (Rattus norvegicus): > 100 mg/kg
ED50 (Mus musculus [2]): 200 mg/kg

CC(CN1CCN(c2ccccc2)CC1)OC(=O)c1ccccc1Nc1ccnc2cc(Cl)ccc12 (stereo not given)
ED2 (Mus musculus [3]): 200 mg/kg
LD50 at 168 h [1]: > 2000 mg/kg
ED40 (Rattus norvegicus): 300 mg/kg
ED50 (Mus musculus [2]): 63 mg/kg

O=C(OCCCN1CCN(c2ccccc2)CC1)c1ccccc1Nc1ccnc2cc(Cl)ccc12
ED2 (Mus musculus [3]): 250 mg/kg
LD50 at 168 h [1]: 2000 mg/kg
ED40 (Rattus norvegicus): 50 mg/kg
ED50 (Mus musculus [2]): 60 mg/kg

O=C(OCCN1CCN(c2ccccc2)CC1)c1ccccc1Nc1ccnc2cc(Cl)ccc12
ED2 (Mus musculus [3]): 200 mg/kg
LD50 at 168 h [1]: 4250 mg/kg
ED40 (Rattus norvegicus): 120 mg/kg
ED50 (Mus musculus [2]): 75 mg/kg

Cc1cc(Nc2ccccc2C(=O)OCCN2CCN(c3ccccc3)CC2)c2ccc(Cl)cc2n1
ED2 (Mus musculus [3]): 300 mg/kg
LD50 at 168 h [1]: 4000 mg/kg
ED40 (Rattus norvegicus): > 200 mg/kg
ED50 (Mus musculus [2]): 110 mg/kg

COc1ccc(N2CCN(CCOC(=O)c3ccccc3Nc3ccnc4cc(Cl)ccc34)CC2)cc1
ED2 (Mus musculus [3]): > 300 mg/kg
ED40 (Rattus norvegicus): 45 mg/kg
ED50 (Mus musculus [2]): 200 mg/kg

Cc1ccc(C)c(N2CCN(CCOC(=O)c3ccccc3Nc3ccnc4cc(Cl)ccc34)CC2)c1
ED2 (Mus musculus [3]): 300 mg/kg
LD50 at 168 h [1]: 4000 mg/kg
ED40 (Rattus norvegicus): 120 mg/kg
ED50 (Mus musculus [2]): 22 mg/kg

Cc1ccc(Cl)cc1N1CCN(CCOC(=O)c2ccccc2Nc2ccnc3cc(Cl)ccc23)CC1
ED2 (Mus musculus [3]): > 300 mg/kg
LD50 at 168 h [1]: > 4000 mg/kg
ED40 (Rattus norvegicus): 30 mg/kg
ED50 (Mus musculus [2]): 15 mg/kg

O=C(OCCN1CCN(c2ccc(Cl)cc2)CC1)c1ccccc1Nc1ccnc2cc(Cl)ccc12
ED2 (Mus musculus [3]): > 300 mg/kg
LD50 at 168 h [1]: > 2000 mg/kg
ED40 (Rattus norvegicus): 100 mg/kg
ED50 (Mus musculus [2]): 80 mg/kg

O=C(OCCN1CCN(c2cccc(Cl)c2)CC1)c1ccccc1Nc1ccnc2cc(Cl)ccc12
ED2 (Mus musculus [3]): 60 mg/kg
LD50 at 168 h [1]: 4000 mg/kg
ED40 (Rattus norvegicus): > 100 mg/kg
ED50 (Mus musculus [2]): 10 mg/kg

O=C(OCCN1CCN(c2cccc(C(F)(F)F)c2)CC1)c1ccccc1Nc1ccnc2cc(Cl)ccc12
ED2 (Mus musculus [3]): 150 mg/kg
ED40 (Rattus norvegicus): 40 mg/kg
ED50 (Mus musculus [2]): 24 mg/kg

O=C(OCCN1CCN(c2cccc(OC(F)(F)F)c2)CC1)c1ccccc1Nc1ccnc2cc(Cl)ccc12
ED2 (Mus musculus [3]): > 300 mg/kg
LD50 at 168 h [1]: 4000 mg/kg
ED40 (Rattus norvegicus): 50 mg/kg
ED50 (Mus musculus [2]): 120 mg/kg

O=C(OCCN1CCN(c2cccc(SC(F)(F)F)c2)CC1)c1ccccc1Nc1ccnc2cc(Cl)ccc12
ED2 (Mus musculus [3]): 200 mg/kg
LD50 at 168 h [1]: 3000 mg/kg
ED40 (Rattus norvegicus): 30 mg/kg
ED50 (Mus musculus [2]): 120 mg/kg

O=C(OCCN1CCN(c2ccccc2)CC1)c1ccccc1Nc1ccnc2c(Cl)cccc12
ED2 (Mus musculus [3]): > 250 mg/kg
LD50 at 168 h [1]: > 4000 mg/kg
ED40 (Rattus norvegicus): 300 mg/kg
ED50 (Mus musculus [2]): 80 mg/kg

O=C(OCCN1CCN(c2ccccc2)CC1)c1ccccc1Nc1ccnc2cc(C(F)(F)F)ccc12
ED2 (Mus musculus [3]): 300 mg/kg
LD50 at 168 h [1]: 2500 mg/kg
ED40 (Rattus norvegicus): 40 mg/kg
ED50 (Mus musculus [2]): 30 mg/kg

O=C(OCCN1CCN(c2cccc(Cl)c2)CC1)c1ccccc1Nc1ccnc2cc(C(F)(F)F)ccc12
ED2 (Mus musculus [3]): 150 mg/kg
LD50 at 168 h [1]: > 4000 mg/kg
ED40 (Rattus norvegicus): 30 mg/kg
ED50 (Mus musculus [2]): 9 mg/kg

O=C(OCCN1CCN(c2cccc(OC(F)(F)F)c2)CC1)c1ccccc1Nc1ccnc2cc(C(F)(F)F)ccc12
ED2 (Mus musculus [3]): > 300 mg/kg
LD50 at 168 h [1]: 3500 mg/kg
ED40 (Rattus norvegicus): 50 mg/kg
ED50 (Mus musculus [2]): 20 mg/kg

O=C(OCCN1CCN(c2cccc(SC(F)(F)F)c2)CC1)c1ccccc1Nc1ccnc2cc(C(F)(F)F)ccc12
ED2 (Mus musculus [3]): > 300 mg/kg
LD50 at 168 h [1]: 3750 mg/kg
ED40 (Rattus norvegicus): 30 mg/kg
ED50 (Mus musculus [2]): 8 mg/kg

O=C(OCCN1CCN(c2cc(C(F)(F)F)cc(C(F)(F)F)c2)CC1)c1ccccc1Nc1ccnc2cc(C(F)(F)F)ccc12
ED2 (Mus musculus [3]): > 300 mg/kg
LD50 at 168 h [1]: 4000 mg/kg
ED40 (Rattus norvegicus): 80 mg/kg
ED50 (Mus musculus [2]): 20 mg/kg

Cc1ccc(Cl)cc1N1CCN(CCOC(=O)c2ccccc2Nc2ccnc3cc(C(F)(F)F)ccc23)CC1
ED2 (Mus musculus [3]): > 300 mg/kg
LD50 at 168 h [1]: 3000 mg/kg
ED40 (Rattus norvegicus): 65 mg/kg
ED50 (Mus musculus [2]): 20 mg/kg

O=C(OCCN1CCN(c2ccccc2)CC1)c1ccccc1Nc1ccnc2c(C(F)(F)F)cccc12
ED2 (Mus musculus [3]): > 300 mg/kg
LD50 at 168 h [1]: 3000 mg/kg
ED40 (Rattus norvegicus): 64 mg/kg
ED50 (Mus musculus [2]): 35 mg/kg

O=C(OCCN1CCN(c2cccc(Cl)c2)CC1)c1ccccc1Nc1ccnc2c(C(F)(F)F)cccc12
ED2 (Mus musculus [3]): > 300 mg/kg
LD50 at 168 h [1]: > 3000 mg/kg
ED40 (Rattus norvegicus): 100 mg/kg
ED50 (Mus musculus [2]): 18 mg/kg

O=C(OCCN1CCN(c2cccc(C(F)(F)F)c2)CC1)c1ccccc1Nc1ccnc2c(C(F)(F)F)cccc12
ED2 (Mus musculus [3]): 100 mg/kg
LD50 at 168 h [1]: > 3000 mg/kg
ED40 (Rattus norvegicus): 120 mg/kg
ED50 (Mus musculus [2]): 40 mg/kg

O=C(OCCN1CCN(c2cccc(SC(F)(F)F)c2)CC1)c1ccccc1Nc1ccnc2c(C(F)(F)F)cccc12
ED2 (Mus musculus [3]): 200 mg/kg
LD50 at 168 h [1]: > 3000 mg/kg
ED40 (Rattus norvegicus): > 100 mg/kg
ED50 (Mus musculus [2]): 6 mg/kg

O=C(OCCN1CCN(c2ccccc2)CC1)c1ccccc1Nc1ccnc2cc(SC(F)(F)F)ccc12
ED2 (Mus musculus [3]): 300 mg/kg
ED40 (Rattus norvegicus): 100 mg/kg
ED50 (Mus musculus [2]): 9 mg/kg

O=C(OCCN1CCN(c2cccc(SC(F)(F)F)c2)CC1)c1ccccc1Nc1ccnc2cc(SC(F)(F)F)ccc12
ED2 (Mus musculus [3]): 200 mg/kg
ED40 (Rattus norvegicus): 180 mg/kg
ED50 (Mus musculus [2]): 60 mg/kg

O=C(OCCN1CCN(c2ccccc2)CC1)c1ccccc1Nc1ccnc2cc(OC(F)(F)F)ccc12
ED2 (Mus musculus [3]): 300 mg/kg
LD50 at 168 h [1]: 1300 mg/kg
ED40 (Rattus norvegicus): 40 mg/kg
ED50 (Mus musculus [2]): 24 mg/kg

O=C(OCCN1CCN(c2cccc(Cl)c2)CC1)c1ccccc1Nc1ccnc2cc(OC(F)(F)F)ccc12
ED2 (Mus musculus [3]): 300 mg/kg
LD50 at 168 h [1]: 4000 mg/kg
ED40 (Rattus norvegicus): 85 mg/kg
ED50 (Mus musculus [2]): 20 mg/kg

O=C(OCCN1CCN(c2cccc(C(F)(F)F)c2)CC1)c1ccccc1Nc1ccnc2cc(OC(F)(F)F)ccc12
ED2 (Mus musculus [3]): 150 mg/kg
LD50 at 168 h [1]: 1500 mg/kg
ED40 (Rattus norvegicus): 43 mg/kg
ED50 (Mus musculus [2]): 20 mg/kg

O=C(OCCN1CCN(c2cccc(OC(F)(F)F)c2)CC1)c1ccccc1Nc1ccnc2cc(OC(F)(F)F)ccc12
ED2 (Mus musculus [3]): > 300 mg/kg
LD50 at 168 h [1]: 3500 mg/kg
ED40 (Rattus norvegicus): 75 mg/kg
ED50 (Mus musculus [2]): 70 mg/kg

O=C(O)c1ccccc1Nc1ccnc2cc(C(F)(F)F)ccc12
ED2 (Mus musculus [3]): > 600 mg/kg
LD50 at 168 h [1]: 1000 mg/kg
ED50 (Mus musculus [2]): 18 mg/kg

Cc1c(N(C)C)c(=O)n(-c2ccccc2)n1C [AMINOPYRINE]
ED2 (Mus musculus [3]): 250 mg/kg
LD50 at 168 h [1]: 800 mg/kg
ED40 (Rattus norvegicus): 60 mg/kg
ED50 (Mus musculus [2]): 40 mg/kg

O=C(OCCN1CCN(c2cccc(C(F)(F)F)c2)CC1)c1ccccc1Nc1ccnc2cc(C(F)(F)F)ccc12 [ANTRAFENINE]
ED2 (Mus musculus [3]): 30 mg/kg
LD50 at 168 h [1]: 4000 mg/kg
ED40 (Rattus norvegicus): 40 mg/kg
ED50 (Mus musculus [2]): 6 mg/kg

O=C(OCC(O)CO)c1ccccc1Nc1ccnc2cc(Cl)ccc12 (stereo not given) [GLAFENINE]
ED2 (Mus musculus [3]): > 600 mg/kg
ED40 (Rattus norvegicus): 30 mg/kg
ED50 (Mus musculus [2]): 56 mg/kg
